Consider six compounds from ChEMBL document CHEMBL1124054, “Synthesis and biological activity of ketomethylene-containing nonapeptide analogues of snake venom angiotensin converting enzyme inhibitors” (J Med Chem, 1988).

Non-standard residues stand in square brackets, D forms with d. Residues, ends and D or L forms follow the SMILES beside them. pGlu = O=C1CC[C@@H](C(=O)O)N1

The target of experiment [1] is Angiotensin-converting enzyme (Oryctolagus cuniculus) (UniProt P12822). The experiment can be described thus: Inhibition of Angiotensin I converting enzyme from rabbit lung. The note with it: read-out: I50.
In experiment [2] the target is T1, Angiotensin-converting enzyme (Rattus norvegicus, UniProt P47820).
T1 sequence (P47820 whole entry): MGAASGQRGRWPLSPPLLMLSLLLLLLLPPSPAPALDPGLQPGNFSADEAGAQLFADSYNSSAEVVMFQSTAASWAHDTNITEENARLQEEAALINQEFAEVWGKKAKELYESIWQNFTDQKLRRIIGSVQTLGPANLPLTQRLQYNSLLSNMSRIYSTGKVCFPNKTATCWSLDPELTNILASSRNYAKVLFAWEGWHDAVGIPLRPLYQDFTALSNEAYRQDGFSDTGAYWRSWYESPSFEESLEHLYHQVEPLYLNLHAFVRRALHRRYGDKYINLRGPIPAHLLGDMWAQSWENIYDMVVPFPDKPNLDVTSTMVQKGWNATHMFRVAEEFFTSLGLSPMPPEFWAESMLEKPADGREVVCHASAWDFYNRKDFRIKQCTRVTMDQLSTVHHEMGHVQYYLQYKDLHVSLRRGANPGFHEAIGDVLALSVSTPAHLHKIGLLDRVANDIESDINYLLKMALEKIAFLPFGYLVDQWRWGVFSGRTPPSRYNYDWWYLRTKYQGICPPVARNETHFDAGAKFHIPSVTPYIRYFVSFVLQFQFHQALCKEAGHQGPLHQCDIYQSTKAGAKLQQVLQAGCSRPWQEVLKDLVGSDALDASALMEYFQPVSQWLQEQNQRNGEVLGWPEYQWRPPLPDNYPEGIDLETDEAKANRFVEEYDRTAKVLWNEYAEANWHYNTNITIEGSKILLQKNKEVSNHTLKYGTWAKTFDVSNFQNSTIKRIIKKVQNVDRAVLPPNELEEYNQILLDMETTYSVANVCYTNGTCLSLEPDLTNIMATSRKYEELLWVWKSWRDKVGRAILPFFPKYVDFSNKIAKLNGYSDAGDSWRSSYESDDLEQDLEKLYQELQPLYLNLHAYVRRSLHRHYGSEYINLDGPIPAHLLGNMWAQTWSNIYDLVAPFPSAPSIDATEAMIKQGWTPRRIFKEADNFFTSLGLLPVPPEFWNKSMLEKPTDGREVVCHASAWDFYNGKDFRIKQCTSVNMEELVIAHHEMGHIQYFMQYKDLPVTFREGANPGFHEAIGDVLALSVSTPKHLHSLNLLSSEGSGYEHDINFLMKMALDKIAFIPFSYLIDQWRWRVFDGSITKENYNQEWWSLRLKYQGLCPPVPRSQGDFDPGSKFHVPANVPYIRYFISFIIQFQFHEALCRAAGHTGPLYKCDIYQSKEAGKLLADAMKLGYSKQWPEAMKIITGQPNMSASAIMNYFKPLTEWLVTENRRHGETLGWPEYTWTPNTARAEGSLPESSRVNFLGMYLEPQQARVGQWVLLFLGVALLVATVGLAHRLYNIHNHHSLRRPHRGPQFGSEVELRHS
The experiment can be described thus: Inhibition of Angiotensin I converting enzyme in normotensive rat. Format: functional. To be noted: read-out: I50 (converted).

Experiment [3] concerns Rattus norvegicus. In words: Inhibition of angiotensin I induced blood pressure in normotensive anesthetized rats at 3 ug/kg (i.v.) for 5 min. Format: functional. The gist of the method: (§1)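 Male Sprague-Dawley normotensive rats (290-540 g), pentobarbital-anesthetized (50 mg/kg ip), intubated. Jugular vein cannulated for iv dosing and carotid artery for blood pressure. Control pressor response to angiotensin I (175 ng/kg iv) taken after vehicle (1 mL/kg). Compound given iv in distilled water or 5% sodium bicarbonate. Angiotensin I challenge repeated at 1.5 to 75 min, rise in pressure compared with control.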

Experiment [4] concerns Rattus norvegicus. The experiment can be described thus: Inhibition of angiotensin I induced blood pressure in normotensive anesthetized rats at 30 ug/kg (i.v.) for 1.5 min. Format: functional. The gist of the method:
as §1

Experiment [5] has as its system Rattus norvegicus. In words: Inhibition of angiotensin I induced blood pressure in normotensive anesthetized rats at 30 ug/kg (i.v.) for 10 min. It counts as functional. The gist of the method:
as §1

For experiment [6], the system named is Rattus norvegicus. The experiment can be described thus: Inhibition of angiotensin I induced blood pressure in normotensive anesthetized rats at 3 ug/kg (i.v.) for 10 min. Format: functional. The method in brief: as §1
The subject of experiment [7] is Rattus norvegicus. In words: Inhibition of angiotensin I induced blood pressure in normotensive anesthetized rats at 30 ug/kg (i.v.) for 5 min. It counts as functional. The gist of the method: as §1
The subject of experiment [8] is Rattus norvegicus. The experiment can be described thus: Inhibition of angiotensin I induced blood pressure in normotensive anesthetized rats at 30 ug/kg (i.v.) for 30 min. It counts as functional. The gist of the method:
as §1

For experiment [9], the system named is Rattus norvegicus. In words: Inhibition of angiotensin I induced blood pressure in normotensive anesthetized rats at 100 ug/kg (i.v.) for 75 min. It counts as functional. The method in brief: as §1
In experiment [10] the test system is Rattus norvegicus. The experiment can be described thus: Inhibition of angiotensin I induced blood pressure in normotensive anesthetized rats at 100 ug/kg (i.v.) for 60 min. Format: functional. The method in brief: as §1
The subject of experiment [11] is Rattus norvegicus. In words: Inhibition of angiotensin I induced blood pressure in normotensive anesthetized rats at 100 ug/kg (i.v.) for 30 min. It counts as functional. The method in brief: as §1
Experiment [12] relates to Rattus norvegicus. The experiment can be described thus: Inhibition of angiotensin I induced blood pressure in normotensive anesthetized rats at 3 ug/kg (i.v.) for 1.5 min. Format: functional. The gist of the method:
as §1

The test system of experiment [13] is Rattus norvegicus. In words: Inhibition of angiotensin I induced blood pressure in normotensive anesthetized rats at 100 ug/kg (i.v.) for 10 min. Format: functional. The gist of the method:
as §1

Experiment [14] concerns Rattus norvegicus. The experiment can be described thus: Inhibition of angiotensin I induced blood pressure in normotensive anesthetized rats at 100 ug/kg (i.v.) for 1.5 min. It counts as functional. The gist of the method: as §1
In experiment [15] the test system is Rattus norvegicus. In words: Inhibition of angiotensin I induced blood pressure in normotensive anesthetized rats at 100 ug/kg (i.v.) for 5 min. Format: functional. The gist of the method: as §1

Regarding `CC[C@H](C)[C@H](NC(=O)[C@H](CCC(N)=O)NC(=O)[C@@H]1CCCN1C(=O)[C@H](CCCN=C(N)N)NC(=O)[C@@H]1CCCN1C(=O)[C@H](Cc1ccc(O)cc1)NC(=O)[C@@H]1CCC(=O)N1)C(=O)N1CCC[C@H]1C(=O)N1CCC[C@H]1C(=O)O` ([pGlu]YPRPQIPP-OH), in experiment [1], the IC50 is 2600 nM.
Regarding `NCCCC[C@H](NC(=O)[C@@H]1CCC(=O)N1)C(=O)N[C@@H](Cc1ccccc1)C(=O)NCC(=O)N1CCC[C@H]1C(=O)O` ([pGlu]KFGP-OH), the IC50 in experiment [2] was 179 nM.
Consider `C[C@H](CS)C(=O)N1CCC[C@H]1C(=O)O` [CAPTOPRIL], for which the Inhibition over time with Rattus norvegicus [3] is on record as 8.3%; in the experiment on Rattus norvegicus [4], 78.3%; in the experiment with Rattus norvegicus [5], 8.3%; with Rattus norvegicus [6] it was 0%; with Rattus norvegicus [7] it was 60.5%; in the experiment on Rattus norvegicus [8] it was 0%. Moreover, the Inhibition over time in the experiment with Rattus norvegicus [9] came to 0%; with Rattus norvegicus [10], 1.8%; in the experiment with Rattus norvegicus [11] it was 27.3%; with Rattus norvegicus [12], 18.7%; in the experiment on Rattus norvegicus [13], 51.1%; with Rattus norvegicus [14] it was 71.5%. Besides, the Inhibition over time in the experiment on Rattus norvegicus [15] is given as 83.5%.
On to `CC[C@H](C)[C@H](NC(=O)[C@H](CCC(N)=O)NC(=O)[C@@H]1CCCN1C(=O)[C@H](CCCNC(=N)N)NC(=O)[C@@H]1CCCN1C(=O)[C@H](Cc1c[nH]c2ccccc12)NC(=O)[C@@H]1CCC(=O)N1)C(=O)N1CCC[C@H]1C(=O)N1CCC[C@H]1C(=O)O` [TEPROTIDE], for which the IC50 in [1] turned out to be 1100 nM.
For `C[C@H](NC(=O)[C@H](Cc1ccccc1)NC(=O)[C@H](CCCCN)NC(=O)[C@@H]1CCCN1C(=O)[C@H](CCCN=C(N)N)NC(=O)[C@@H]1CCCN1C(=O)[C@H](Cc1c[nH]c2ccccc12)NC(=O)[C@@H]1CCC(=O)N1)C(=O)N1CCC[C@H]1C(=O)O` ([pGlu]WPRPKFAP-OH), the IC50 in experiment [1] amounted to 50 nM.
On the same count and under the same terms, the figure for `NCCCCC(NC(=O)C1CCC1)C(=O)NC(Cc1ccccc1)C(=O)CCC(=O)N1CCCC1C(=O)O` (stereo not drawn) is 6 nM.
